According to ChEMBL document CHEMBL4425094, “Novel Benzo[a]quinolizidine Analogs Induce Cancer Cell Death through Paraptosis and Apoptosis” (J Med Chem, 2016):

How the values were obtained:
DU-145 = assay: Cytotoxicity against human DU145 cells assessed as cell growth inhibition after 24 hrs by MTT assay; assay type: functional, cell-based; settings: DU-145, 24 h
Summary of the method: (§1)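 Cells seeded 24 h in RPMI 1640 + 10% FBS. RWPE-1 was kept in K-SFM with bovine pituitary extract and EGF. Cells then exposed to compounds for 24 h at 37 °C, 5% CO2, with DMSO vehicle and docetaxel as positive control. MTT added for 4 h, absorbance read at 570 nm. Triplicate runs, IC50 reported as mean of three experiments.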

MDA-MB-231 = assay: Cytotoxicity against human MDA-MB-231 cells assessed as cell growth inhibition after 24 hrs by MTT assay; assay type: functional, cell-based; settings: MDA-MB-231, 24 h; summary of the method: as §1
RWPE-1 = assay: Cytotoxicity against human RWPE1 cells assessed as cell growth inhibition after 24 hrs by MTT assay; assay type: cell-based; settings: RWPE-1, 24 h; summary of the method: as §1
HeLa = assay: Cytotoxicity against human HeLa cells assessed as cell growth inhibition after 24 hrs by MTT assay; assay type: functional, cell-based; summary of the method: as §1
PC-3 = assay: Cytotoxicity against human PC3 cells assessed as cell growth inhibition after 24 hrs by MTT assay; assay type: functional, cell-based; settings: PC-3, 24 h; summary of the method: as §1
MCF7 = assay: Cytotoxicity against human MCF7 cells assessed as cell growth inhibition after 24 hrs by MTT assay; assay type: functional, cell-based; settings: MCF7, 24 h; summary of the method: as §1
K562 = assay: Cytotoxicity against human K562 cells assessed as cell growth inhibition after 24 hrs by MTT assay; assay type: functional, cell-based; settings: K562, 24 h; summary of the method: as §1

Compound	IC50 (DU-145) [µM]	IC50 (MDA-MB-231) [µM]	IC50 (RWPE-1) [µM]	IC50 (HeLa) [µM]	IC50 (PC-3) [µM]	IC50 (MCF7) [µM]	IC50 (K562) [µM]
C/C=C/C(=O)CC1c2cc(OCc3cc(C)cc(C)c3)c(OCc3cc(C)cc(C)c3)cc2CCN1C(=O)OC(C)(C)C (centres undefined)	> 20	> 20	> 20	> 20	> 20	> 20	> 20
O[C@H]1C[C@@H](c2ccc(-c3ccccc3)cc2)N2CCc3cc(OCc4ccccc4)c(OCc4ccccc4)cc3[C@@H]2C1	> 20	> 20	> 20	> 20	> 20	> 20	> 20
O=C1C[C@@H](c2ccccc2)N2CCc3ccccc3[C@@H]2C1 (relative stereo)	> 20	> 20	> 20	> 20	> 20	> 20	> 20
C[C@@H]1CC(=O)C[C@H]2c3cc(OCc4cc(F)cc(F)c4)c(OCc4cc(F)cc(F)c4)cc3CCN12 (relative stereo)	> 20	> 20	> 20	> 20	> 20	> 20	> 20
C[C@@H]1C[C@H](O)C[C@H]2c3cc(OCc4cccc(F)c4)c(OCc4cccc(F)c4)cc3CCN12	3.05	1.23	4.45	1.31	1.36	0.62	1.08
Oc1cc2c(cc1O)[C@@H]1C[C@@H](O)C[C@@H](c3ccccc3)N1CC2	> 20	> 20	> 20	> 20	> 20	> 20	> 20
C[C@@H]1CC(=O)C[C@H]2c3cc4c(cc3CCN12)OCO4 (relative stereo)	> 20	> 20	> 20	> 20	> 20	> 20	> 20
COc1ccc([C@@H]2C[C@H](O)C[C@H]3c4cc(OCc5cc(F)cc(F)c5)c(OCc5cc(F)cc(F)c5)cc4CCN23)cc1OC	> 20	> 20	> 20	> 20	> 20	> 20	> 20
C[C@@H]1C[C@@](C)(O)C[C@H]2c3cc(OCc4ccc(Br)cc4)c(OCc4ccc(Br)cc4)cc3CCN12	1.97	1.2	2.95	1.88	0.79	0.84	1.79
O[C@@H]1C[C@@H](c2ccccc2)N2CCc3cc4c(cc3[C@@H]2C1)OCO4	> 20	> 20	> 20	> 20	> 20	> 20	> 20
Cc1cc(C)cc(COc2cc3c(cc2OCc2cc(C)cc(C)c2)[C@@H]2CC(=O)C[C@@H](C)N2CC3)c1 (relative stereo)	> 20	> 20	> 20	> 20	> 20	> 20	> 20
COc1ccc([C@@H]2C[C@@H](O)C[C@H]3c4cc(OCc5ccccc5)c(OCc5ccccc5)cc4CCN23)cc1OC	1.59	1.15	2.08	3.46	1.51	2	5.42
O[C@@H]1C[C@@H](c2ccccc2)N2CCc3ccc(OCc4ccccc4)cc3[C@@H]2C1	> 20	> 20	> 20	> 20	> 20	> 20	> 20
O[C@H]1C[C@@H](c2ccccc2)N2CCc3ccc(OCc4ccccc4)cc3[C@@H]2C1	> 20	> 20	> 20	> 20	> 20	> 20	> 20
CC[C@@H]1C[C@@H](O)C[C@H]2c3cc(OCc4ccccc4)c(OCc4ccccc4)cc3CCN12	1.68	2.88	2.2	2.43	2.15	2.79	1.41
COc1ccc([C@@H]2C[C@@H](O)C[C@H]3c4cc(OCc5ccccc5)c(OCc5ccccc5)cc4CCN23)cc1	> 20	> 20	> 20	> 20	> 20	> 20	> 20
O=C1C[C@@H](c2ccccc2)N2CCc3cc(O)c(O)cc3[C@@H]2C1 (relative stereo)	> 20	> 20	> 20	> 20	> 20	> 20	> 20
